# Reference: ChEMBL document CHEMBL2396594, “Designing allosteric regulators of thrombin. Exosite 2 features multiple subsites that can be targeted by sulfated small molecules for inducing inhibition” (J Med Chem, 2013)
# The source made the active and inactive calls. The calls are words filed in the database; no cut-off is given here.
# What was measured:
# [1] = (§1) Binding affinity to human plasma alpha-thrombin exosite-2 using spectrozyme TH as substrate after overnight incubation at 25 degC by spectrophotometric analysis in presence of 6.5 uM gamma'-fibrinogen peptide; type: cell-free
# [2] = species: Homo sapiens; assay: as §1; type: cell-free
# [3] = (§2) Binding affinity to human plasma alpha-thrombin exosite-2 using spectrozyme TH as substrate after overnight incubation at 25 degC by spectrophotometric analysis in presence of 0.2 uM gamma'-fibrinogen peptide; type: cell-free
# [4] = species: Homo sapiens; assay: as §2; type: cell-free
# [5] = (§3) Binding affinity to human plasma alpha-thrombin exosite-2 using spectrozyme TH as substrate after overnight incubation at 25 degC by spectrophotometric analysis in presence of 20 uM heparin octasaccharide; type: cell-free
# [6] = species: Homo sapiens; assay: as §3; type: cell-free
# [7] = (§4) Binding affinity to human plasma alpha-thrombin exosite-2 using spectrozyme TH as substrate after overnight incubation at 25 degC by spectrophotometric analysis in presence of 3 uM heparin octasaccharide; type: cell-free
# [8] = species: Homo sapiens; assay: as §4; type: cell-free
# [9] = (§5) Binding affinity to human plasma alpha-thrombin exosite-2 using spectrozyme TH as substrate after overnight incubation at 25 degC by spectrophotometric analysis in presence of 1 uM heparin octasaccharide; type: cell-free
# [10] = species: Homo sapiens; assay: as §5; type: cell-free
# [11] = (§6) Binding affinity to human plasma alpha-thrombin exosite-2 using spectrozyme TH as substrate after overnight incubation at 25 degC by spectrophotometric analysis in presence of 42.6 uM unfractionated heparin; type: cell-free
# [12] = species: Homo sapiens; assay: as §6; type: cell-free
# [13] = (§7) Binding affinity to human plasma alpha-thrombin exosite-2 using spectrozyme TH as substrate after overnight incubation at 25 degC by spectrophotometric analysis in presence of 25 uM unfractionated heparin; type: cell-free
# [14] = species: Homo sapiens; assay: as §7; type: cell-free
# [15] = (§8) Binding affinity to human plasma alpha-thrombin exosite-2 using spectrozyme TH as substrate after overnight incubation at 25 degC by spectrophotometric analysis in presence of 4.2 uM unfractionated heparin; type: cell-free
# [16] = species: Homo sapiens; assay: as §8; type: cell-free
# [17] = (§9) Binding affinity to human plasma alpha-thrombin exosite-1 using spectrozyme TH as substrate after overnight incubation at 25 degC by spectrophotometric analysis in presence of 15 nM hirugen peptide; type: cell-free
# [18] = species: Homo sapiens; assay: as §9; type: cell-free
# [19] = (§10) Binding affinity to human plasma alpha-thrombin exosite-1 using spectrozyme TH as substrate after overnight incubation at 25 degC by spectrophotometric analysis in presence of 5 nM hirugen peptide; type: cell-free
# [20] = species: Homo sapiens; assay: as §10; type: cell-free
# [21] = (§11) Binding affinity to human plasma alpha-thrombin exosite-1 using spectrozyme TH as substrate after overnight incubation at 25 degC by spectrophotometric analysis in presence of 3 nM hirugen peptide; type: cell-free
# [22] = species: Homo sapiens; assay: as §11; type: cell-free
# [23] = species: Homo sapiens; assay: Selectivity ratio of IC50 for recombinant human thrombin R233A mutant to IC50 for wild type recombinant human thrombin
# Outline: (§12)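 BHK-expressed, HPC4 immunoaffinity-purified thrombins, activated from prothrombin form. Active-site concentration from amidolysis and antithrombin titration. Enzyme (1.5−7.5 nM final) incubated overnight at 25 °C with inhibitor in Tris pH 7.4 buffer in coated cuvettes. Residual activity from S2238 initial rate at A405, using at least 9−10 points. Logistic fit gives IC50. Ratio is mutant IC50 over wild-type IC50.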
# [24] = species: Homo sapiens; assay: Uncompetitive inhibition of human plasma alpha-thrombin using spectrozyme TH as substrate assessed as decrease in enzyme Vmax at 9.9 uM after 2 hrs at 37 degC by Michaelis-Menten equation analysis relative to control; type: cell-free
# Outline: (§13)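 5 nM plasma α-thrombin with fixed inhibitor, preincubated overnight at 25 °C or 2 h at 37 °C in 20 mM Tris-HCl pH 7.4, 100 mM NaCl, 2.5 mM CaCl2, 0.1% PEG8000. Initial Spectrozyme TH (2−80 μM) hydrolysis rate read at 405 nm with under 10% substrate consumption. Michaelis−Menten fit gives KM and VMAX; error ±1 SE.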
# [25] = Inhibition of recombinant human thrombin R175A mutant expressed in BHK cells using S2238 as substrate after overnight incubation at 25 degC; outline: as §12
# [26] = species: Homo sapiens; assay: Uncompetitive inhibition of human plasma alpha-thrombin using spectrozyme TH as substrate assessed as decrease in substrate Km at 9.9 uM after 2 hrs at 37 degC by Michaelis-Menten equation analysis relative to control; type: cell-free; outline: as §13
# [27] = species: Homo sapiens; assay: Uncompetitive inhibition of human plasma alpha-thrombin using spectrozyme TH as substrate assessed as decrease in substrate Km at 3.6 uM after overnight incubation at 25 degC by Michaelis-Menten equation analysis relative to control; type: cell-free; outline: as §13
# [28] = Inhibition of recombinant human thrombin R93A mutant expressed in BHK cells using S2238 as substrate after overnight incubation at 25 degC; outline: as §12
# [29] = molecular target: Prothrombin (Homo sapiens, UniProt P00734, R97A); assay: Inhibition of recombinant human thrombin R97A mutant expressed in BHK cells using S2238 as substrate after overnight incubation at 25 degC; outline: as §12
# [30] = Inhibition of recombinant human thrombin R101A mutant expressed in BHK cells using S2238 as substrate after overnight incubation at 25 degC; outline: as §12
# [31] = Inhibition of recombinant human thrombin R165A mutant expressed in BHK cells using S2238 as substrate after overnight incubation at 25 degC; outline: as §12
# [32] = Inhibition of recombinant human thrombin R173A mutant expressed in BHK cells using S2238 as substrate after overnight incubation at 25 degC; outline: as §12
# [33] = Inhibition of recombinant human thrombin K235A mutant expressed in BHK cells using S2238 as substrate after overnight incubation at 25 degC; outline: as §12
# [34] = Inhibition of recombinant human thrombin K240A mutant expressed in BHK cells using S2238 as substrate after overnight incubation at 25 degC; outline: as §12
# [35] = species: Homo sapiens; assay: Selectivity ratio of IC50 for recombinant human thrombin K236A mutant to IC50 for wild type recombinant human thrombin; outline: as §12
# [36] = tested on: Plasma; assay: Anticoagulant activity in human plasma assessed as increase in prothrombin time at 568 uM after 30 secs by fibrometric analysis relative to control; type: functional
# Outline: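 Citrated human plasma, one-stage recalcification, fibrometer read-out. APTT: 90 μL plasma + 10 μL inhibitor or vehicle + prewarmed 0.2% ellagic acid, 4 min, then 25 mM CaCl2 (37 °C). PT: inhibitor + plasma 30 s at 37 °C, then prewarmed thromboplastin. Duplicates. Quadratic trend line fit gives concentration doubling clotting time versus vehicle blank.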
# [37] = molecular target: Coagulation factor X (Homo sapiens) (UniProt P00742); assay: Inhibition of human factor 10a at 365 uM
# [38] = species: Homo sapiens; assay: Inhibition of human plasma alpha-thrombin assessed as spectrozyme TH hydrolysis at 1 to 900 uM preincubated for 10 mins by spectrophotometric analysis relative to control; type: cell-free
# Outline: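 Human plasma α-thrombin (5 nM final) with inhibitor (1−900 μM final) in 20 mM Tris-HCl pH 7.4, 100 mM NaCl, 2.5 mM CaCl2, 0.1% PEG8000, PEG20000-coated cuvettes, 10 min. Spectrozyme TH then added (30 μM final). Initial rate from A405 increase. Residual activity fitted by logistic equation with floating Hill slope, Y0, YM to give IC50.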
# Chain of Coagulation factor X (Homo sapiens) (P00742 41-179 limits assumed): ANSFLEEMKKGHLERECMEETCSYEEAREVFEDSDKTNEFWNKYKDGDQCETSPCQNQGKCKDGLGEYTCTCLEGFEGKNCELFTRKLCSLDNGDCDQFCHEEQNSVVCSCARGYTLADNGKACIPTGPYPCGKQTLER
# Chain of Coagulation factor X (Homo sapiens) (P00742 235-488 limits assumed): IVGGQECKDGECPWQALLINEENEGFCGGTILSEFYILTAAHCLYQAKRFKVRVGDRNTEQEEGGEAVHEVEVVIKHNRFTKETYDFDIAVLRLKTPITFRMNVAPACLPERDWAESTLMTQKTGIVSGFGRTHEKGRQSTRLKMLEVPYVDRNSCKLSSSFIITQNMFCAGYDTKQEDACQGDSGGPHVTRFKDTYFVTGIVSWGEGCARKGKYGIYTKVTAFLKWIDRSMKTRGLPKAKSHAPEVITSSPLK
smiles,measurement,setting,value
CCOC(=O)c1c(C)oc2cc(OC)c(OCc3oc4cc(OC)c(OCc5oc6cc(OC)c(OS(=O)(=O)[O-])cc6c5C(=O)OCC)cc4c3C(=O)OCC)cc12.[Na+],IC50,[1],1300 nM
same,pIC50(app),[2],5.88
same,IC50,[3],1200 nM
same,pIC50(app),[4],5.94
same,IC50,[5],1800 nM
same,pIC50(app),[6],5.75
same,IC50,[7],1400 nM
same,pIC50(app),[8],5.87
same,IC50,[9],1300 nM
same,pIC50(app),[10],5.87
same,IC50,[11],5600 nM
same,pIC50(app),[12],5.26
same,IC50,[13],3800 nM
same,pIC50(app),[14],5.42
same,IC50,[15],1000 nM
same,pIC50(app),[16],6
same,IC50,[17],900 nM
same,pIC50(app),[18],6.04
same,IC50,[19],800 nM
same,pIC50(app),[20],6.1
same,IC50,[21],900 nM
same,pIC50(app),[22],6.07
same,Ratio IC50,[23],3.8
same,fold change (FC),[24],5.7
same,IC50,[25],430 nM
same,pIC50,[25],6.363
same,fold change (FC),[26],4.1
same,fold change (FC),[27],3.1
same,IC50,[28],190 nM
same,pIC50,[28],6.73
same,IC50,[29]; read-out: IC50,370 nM
same,IC50,[29]; read-out: pIC50 (converted),363 nM
same,IC50,[30],390 nM
same,pIC50,[30],6.41
same,pIC50,[31],6.59
same,pIC50,[32],6.59
same,IC50,[33],270 nM
same,pIC50,[33],6.57
same,IC50,[34],270 nM
same,pIC50,[34],6.57
same,Ratio IC50,[35],1.5
same,fold change (FC),[36],2
same,inhibition,[37],inactive
same,Efficacy,[38],80%
